Test system: patients with advanced primary biliary cholangitis
Assay: Phase 1 trial: adverse events graded by CTCAE v4.0, safety and tolerability
Type: in vivo, human
Procedure, shortened: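 Seven advanced PBC patients (stage III or higher) received OP-724 iv at 280 (n=6) or 380 (n=1) mg/m2 over 4 hours, twice weekly for 12 cycles, after a single dose given 7 days before cycle 1. AEs and laboratory results were recorded throughout and graded by CTCAE v4.0. The primary endpoint was SAEs where drug causality could not be excluded.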

With `C[C@H]1[C@H]2N(C(=O)CN(C)N2C(=O)NCc2ccccc2)[C@@H](Cc2ccc(OP(=O)(O)O)cc2)C(=O)N1Cc1cccc2cccnc12` [OP-724] the “Abdominal discomfort, Grade 1, patients n (%)” value (280 mg/m^2/4 hours (n=6)) was 2 (33%), the “Abdominal discomfort, Grade 2, patients n (%)” value (280 mg/m^2/4 hours (n=6)) was 0 and the “Abdominal discomfort, Grades 3–5, patients n (%)” value (280 mg/m^2/4 hours (n=6)) was 0. For the same compound, the “Back pain, Grade 1, patients n (%)” value (280 mg/m^2/4 hours (n=6)) was 0, the “Back pain, Grade 2, patients n (%)” value (280 mg/m^2/4 hours (n=6)) was 1 (17%) and the “Back pain, Grades 3–5, patients n (%)” value (280 mg/m^2/4 hours (n=6)) was 0. For the same compound, the “Constipation, Grade 1, patients n (%)” value (280 mg/m^2/4 hours (n=6)) was 1 (17%), the “Constipation, Grade 2, patients n (%)” value (280 mg/m^2/4 hours (n=6)) was 0 and the “Constipation, Grades 3–5, patients n (%)” value (280 mg/m^2/4 hours (n=6)) was 0. The “Dermatitis contact, Grade 1, patients n (%)” value (280 mg/m^2/4 hours (n=6)) was 1 (17%), the “Dermatitis contact, Grade 2, patients n (%)” value (280 mg/m^2/4 hours (n=6)) was 0 and the “Dermatitis contact, Grades 3–5, patients n (%)” value (280 mg/m^2/4 hours (n=6)) was 0. For the same compound, the “Diarrhoea, Grade 1, patients n (%)” value (280 mg/m^2/4 hours (n=6)) was 1 (17%), the “Diarrhoea, Grade 2, patients n (%)” value (280 mg/m^2/4 hours (n=6)) was 0 and the “Diarrhoea, Grades 3–5, patients n (%)” value (280 mg/m^2/4 hours (n=6)) was 0. The “Dry skin, Grade 1, patients n (%)” value (280 mg/m^2/4 hours (n=6)) was 0, the “Dry skin, Grade 2, patients n (%)” value (280 mg/m^2/4 hours (n=6)) was 1 (17%) and the “Dry skin, Grades 3–5, patients n (%)” value (280 mg/m^2/4 hours (n=6)) was 0. For the same compound, the “Fever, Grade 1, patients n (%)” value (280 mg/m^2/4 hours (n=6)) was 1 (17%), the “Fever, Grade 2, patients n (%)” value (280 mg/m^2/4 hours (n=6)) was 0 and the “Fever, Grades 3–5, patients n (%)” value (280 mg/m^2/4 hours (n=6)) was 0. The “Haemorrhage, Grade 1, patients n (%)” value (280 mg/m^2/4 hours (n=6)) was 0, the “Haemorrhage, Grade 2, patients n (%)” value (280 mg/m^2/4 hours (n=6)) was 1 (17%) and the “Haemorrhage, Grades 3–5, patients n (%)” value (280 mg/m^2/4 hours (n=6)) was 0. The “Hepatic function abnormal, Grade 1, patients n (%)” value (280 mg/m^2/4 hours (n=6)) was 1 (17%), the “Hepatic function abnormal, Grade 2, patients n (%)” value (280 mg/m^2/4 hours (n=6)) was 1 (17%) and the “Hepatic function abnormal, Grades 3–5, patients n (%)” value (280 mg/m^2/4 hours (n=6)) was 0. The “Infusion site extravasation, Grade 1, patients n (%)” value (280 mg/m^2/4 hours (n=6)) was 0, the “Infusion site extravasation, Grade 2, patients n (%)” value (280 mg/m^2/4 hours (n=6)) was 1 (17%) and the “Infusion site extravasation, Grades 3–5, patients n (%)” value (280 mg/m^2/4 hours (n=6)) was 0. The “Nasopharyngitis, Grade 1, patients n (%)” value (280 mg/m^2/4 hours (n=6)) was 0, the “Nasopharyngitis, Grade 2, patients n (%)” value (280 mg/m^2/4 hours (n=6)) was 0 and the “Nasopharyngitis, Grades 3–5, patients n (%)” value (280 mg/m^2/4 hours (n=6)) was 0. For the same compound, the “Nausea, Grade 1, patients n (%)” value (280 mg/m^2/4 hours (n=6)) was 1 (17%), the “Nausea, Grade 2, patients n (%)” value (280 mg/m^2/4 hours (n=6)) was 0 and the “Nausea, Grades 3–5, patients n (%)” value (280 mg/m^2/4 hours (n=6)) was 0. The “Open angle glaucoma, Grade 1, patients n (%)” value (280 mg/m^2/4 hours (n=6)) was 0, the “Open angle glaucoma, Grade 2, patients n (%)” value (280 mg/m^2/4 hours (n=6)) was 1 (17%) and the “Open angle glaucoma, Grades 3–5, patients n (%)” value (280 mg/m^2/4 hours (n=6)) was 0. The “Renal impairment, Grade 1, patients n (%)” value (280 mg/m^2/4 hours (n=6)) was 1 (17%), the “Renal impairment, Grade 2, patients n (%)” value (280 mg/m^2/4 hours (n=6)) was 0 and the “Renal impairment, Grades 3–5, patients n (%)” value (280 mg/m^2/4 hours (n=6)) was 0. For the same compound, the “Tooth fracture, Grade 1, patients n (%)” value (280 mg/m^2/4 hours (n=6)) was 1 (17%), the “Tooth fracture, Grade 2, patients n (%)” value (280 mg/m^2/4 hours (n=6)) was 0 and the “Tooth fracture, Grades 3–5, patients n (%)” value (280 mg/m^2/4 hours (n=6)) was 0. For the same compound, the “Vomiting, Grade 1, patients n (%)” value (280 mg/m^2/4 hours (n=6)) was 1 (17%), the “Vomiting, Grade 2, patients n (%)” value (280 mg/m^2/4 hours (n=6)) was 0 and the “Vomiting, Grades 3–5, patients n (%)” value (280 mg/m^2/4 hours (n=6)) was 0. The “Abdominal discomfort, Grade 1, patients n (%)” value (380 mg/m^2/4 hours (n=1)) was 0, the “Abdominal discomfort, Grade 2, patients n (%)” value (380 mg/m^2/4 hours (n=1)) was 0 and the “Abdominal discomfort, Grades 3–5, patients n (%)” value (380 mg/m^2/4 hours (n=1)) was 0. The “Back pain, Grade 1, patients n (%)” value (380 mg/m^2/4 hours (n=1)) was 0, the “Back pain, Grade 2, patients n (%)” value (380 mg/m^2/4 hours (n=1)) was 0 and the “Back pain, Grades 3–5, patients n (%)” value (380 mg/m^2/4 hours (n=1)) was 0. For the same compound, the “Constipation, Grade 1, patients n (%)” value (380 mg/m^2/4 hours (n=1)) was 0, the “Constipation, Grade 2, patients n (%)” value (380 mg/m^2/4 hours (n=1)) was 0 and the “Constipation, Grades 3–5, patients n (%)” value (380 mg/m^2/4 hours (n=1)) was 0. The “Dermatitis contact, Grade 1, patients n (%)” value (380 mg/m^2/4 hours (n=1)) was 0, the “Dermatitis contact, Grade 2, patients n (%)” value (380 mg/m^2/4 hours (n=1)) was 0 and the “Dermatitis contact, Grades 3–5, patients n (%)” value (380 mg/m^2/4 hours (n=1)) was 0. For the same compound, the “Diarrhoea, Grade 1, patients n (%)” value (380 mg/m^2/4 hours (n=1)) was 0, the “Diarrhoea, Grade 2, patients n (%)” value (380 mg/m^2/4 hours (n=1)) was 0 and the “Diarrhoea, Grades 3–5, patients n (%)” value (380 mg/m^2/4 hours (n=1)) was 0. For the same compound, the “Dry skin, Grade 1, patients n (%)” value (380 mg/m^2/4 hours (n=1)) was 0, the “Dry skin, Grade 2, patients n (%)” value (380 mg/m^2/4 hours (n=1)) was 0 and the “Dry skin, Grades 3–5, patients n (%)” value (380 mg/m^2/4 hours (n=1)) was 0. The “Fever, Grade 2, patients n (%)” value (380 mg/m^2/4 hours (n=1)) was 0, the “Fever, Grades 3–5, patients n (%)” value (380 mg/m^2/4 hours (n=1)) was 0 and the “Haemorrhage, Grade 1, patients n (%)” value (380 mg/m^2/4 hours (n=1)) was 0. For the same compound, the “Haemorrhage, Grade 2, patients n (%)” value (380 mg/m^2/4 hours (n=1)) was 0, the “Haemorrhage, Grades 3–5, patients n (%)” value (380 mg/m^2/4 hours (n=1)) was 0 and the “Hepatic function abnormal, Grade 1, patients n (%)” value (380 mg/m^2/4 hours (n=1)) was 0. For the same compound, the “Hepatic function abnormal, Grades 3–5, patients n (%)” value (380 mg/m^2/4 hours (n=1)) was 0 and the “Infusion site extravasation, Grade 1, patients n (%)” value (380 mg/m^2/4 hours (n=1)) was 0.

From PMC9710334 (BMJ Open Gastroenterology, 2022)
